Measurements as given in ChEMBL document CHEMBL1131637, “Novel and selective 5-HT2C/2B receptor antagonists as potential anxiolytic agents: synthesis, quantitative structure-activity relationships, and molecular modeling of substituted 1-(3-pyridylcarbamoyl)indolines” (J Med Chem, 1998).

What was measured:
[1] = tested on: Rattus norvegicus; assay: Percentage change unpunished lever presses from mean score on 6-8 rats at 1 mg/kg po1h pretest; format: functional
[2] = tested on: Rattus norvegicus; assay: Percentage change punished lever presses from mean score on 6-8 rats(P<0.001) at 1 mg/kg po1h pretest; format: functional
[3] = target: T1, 5-hydroxytryptamine receptor 2C (Homo sapiens, UniProt P28335); assay: Binding affinity towards cloned human 5-hydroxytryptamine 2C receptor expressed in HEK 293 cells using [3H]mesulergine as radioligand; format: cell-based, HEK293
T1 sequence (P28335 whole entry): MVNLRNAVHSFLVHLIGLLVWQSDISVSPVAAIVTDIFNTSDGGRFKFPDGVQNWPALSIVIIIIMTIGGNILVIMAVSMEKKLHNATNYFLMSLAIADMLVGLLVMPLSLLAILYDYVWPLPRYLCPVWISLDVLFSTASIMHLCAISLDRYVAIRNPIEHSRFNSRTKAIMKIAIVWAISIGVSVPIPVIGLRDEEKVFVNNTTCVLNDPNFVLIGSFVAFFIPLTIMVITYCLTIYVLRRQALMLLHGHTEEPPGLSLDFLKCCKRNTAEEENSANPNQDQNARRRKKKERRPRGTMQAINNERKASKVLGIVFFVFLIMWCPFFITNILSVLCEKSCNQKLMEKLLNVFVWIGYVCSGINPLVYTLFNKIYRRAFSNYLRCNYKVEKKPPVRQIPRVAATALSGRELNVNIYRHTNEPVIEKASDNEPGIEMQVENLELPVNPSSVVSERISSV

[4] = tested on: Rattus norvegicus; assay: Percentage change punished lever presses from mean score on 6-8 ratsP<0.001) at 20 mg/kg po1h pretest; format: functional
[5] = species on record: Rattus norvegicus; assay: The dose required to reverse […]- induced hypolocomotion in rat by 50 %; format: functional; settings: ip, 0.5 h, read-out: ID50 (the source's name)
[6] = tested on: Rattus norvegicus; assay: Percentage change unpunished lever presses from mean score on 6-8 rats(P<0.05) at 2 mg/kg po1h pretest; format: functional
[7] = tested on: Rattus norvegicus; assay: Percentage change punished lever presses from mean score on 6-8 ratsP<0.001) at 2 mg/kg po1h pretest; format: functional
[8] = tested on: Rattus norvegicus; assay: Percentage change unpunished lever presses from mean score on 6-8 rats at 10 mg/kg po1h pretest; format: functional
[9] = tested on: Rattus norvegicus; assay: Percentage change unpunished lever presses from mean score on 6-8 rats(P<0.01) at 20 mg/kg po1h pretest; format: functional
[10] = tested on: Rattus norvegicus; assay: Percentage change unpunished lever presses from mean score on 6-8 rats at 0.5 mg/kg po1h pretest; format: functional
[11] = tested on: Rattus norvegicus; assay: Percentage change punished lever presses from mean score on 6-8 ratsP<0.001) at 10 mg/kg po1h pretest; format: functional
[12] = tested on: Rattus norvegicus; assay: Percentage change unpunished lever presses from mean score on 6-8 rats at 5 mg/kg po1h pretest; format: functional
[13] = tested on: Rattus norvegicus; assay: Percentage change punished lever presses from mean score on 6-8 rats at 0.5 mg/kg po1h pretest; format: functional
[14] = tested on: Rattus norvegicus; assay: Percentage change punished lever presses from mean score on 6-8 ratsP<0.001) at 5 mg/kg po1h pretest; format: functional
[15] = target: 5-hydroxytryptamine receptor 2A (Homo sapiens, UniProt P28223); assay: Binding affinity towards human 5-hydroxytryptamine 2A receptor expressed in HEK 293 cells using [3H]ketanserin as radioligand; format: cell-based, HEK293
Method in brief: (§1)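 Radioligand binding on human cloned receptors stably expressed in HEK 293 cells; 5-HT2A labelled with [3H]ketanserin, 5-HT2B with [3H]-5-HT. Values are means of at least two determinations, each within 0.2 log unit of the mean.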

[16] = tested on: Rattus norvegicus; assay: Percentage change unpunished lever presses from mean score on 6-8 rats at 2 mg/kg po1h pretest; format: functional
[17] = tested on: Rattus norvegicus; assay: Percentage change punished lever presses from mean score on 6-8 rats(P<0.001) at 5 mg/kg po1h pretest; format: functional
[18] = tested on: Rattus norvegicus; assay: Percentage change punished lever presses from mean score on 6-8 rats at 0.2 mg/kg po1h pretest; format: functional
[19] = tested on: Rattus norvegicus; assay: Percentage change unpunished lever presses from mean score on 6-8 rats at 0.2 mg/kg po1h pretest; format: functional
[20] = tested on: Rattus norvegicus; assay: Percentage change punished lever presses from mean score on 6-8 rats(P<0.001) at 0.5 mg/kg po1h pretest; format: functional
[21] = tested on: Rattus norvegicus; assay: Percentage change punished lever presses from mean score on 6-8 rats(P<0.001) at 2 mg/kg po1h pretest; format: functional
[22] = target: 5-hydroxytryptamine receptor 2B (Homo sapiens, UniProt P41595); assay: Binding affinity towards cloned human 5-hydroxytryptamine 2B receptor expressed in HEK 293 cells using [3H]5-HT as radioligand; format: cell-based, HEK293; method in brief: as §1
[23] = tested on: Rattus norvegicus; assay: Percentage change unpunished lever presses from mean score on 6-8 rats(P<0.05) at 0.1 mg/kg po1h pretest; format: functional
[24] = tested on: Rattus norvegicus; assay: Percentage change punished lever presses from mean score on 6-8 rats(P<0.001) at 0.2 mg/kg po1h pretest; format: functional
[25] = tested on: Rattus norvegicus; assay: Percentage change unpunished lever presses from mean score on 6-8 rats at 20 mg/kg po1h pretest; format: functional
[26] = tested on: Rattus norvegicus; assay: Percentage change punished lever presses from mean score on 6-8 rats(P<0.001) at 20 mg/kg po1h pretest; format: functional
[27] = tested on: Rattus norvegicus; assay: Percentage change unpunished lever presses from mean score on 6-8 rats(P<0.01) at 5 mg/kg po1h pretest
[28] = tested on: Rattus norvegicus; assay: Percentage change punished lever presses from mean score on 6-8 rats(P<0.001) at 10 mg/kg po1h pretest; format: functional

Sequence of 5-hydroxytryptamine receptor 2A (P28223 whole entry): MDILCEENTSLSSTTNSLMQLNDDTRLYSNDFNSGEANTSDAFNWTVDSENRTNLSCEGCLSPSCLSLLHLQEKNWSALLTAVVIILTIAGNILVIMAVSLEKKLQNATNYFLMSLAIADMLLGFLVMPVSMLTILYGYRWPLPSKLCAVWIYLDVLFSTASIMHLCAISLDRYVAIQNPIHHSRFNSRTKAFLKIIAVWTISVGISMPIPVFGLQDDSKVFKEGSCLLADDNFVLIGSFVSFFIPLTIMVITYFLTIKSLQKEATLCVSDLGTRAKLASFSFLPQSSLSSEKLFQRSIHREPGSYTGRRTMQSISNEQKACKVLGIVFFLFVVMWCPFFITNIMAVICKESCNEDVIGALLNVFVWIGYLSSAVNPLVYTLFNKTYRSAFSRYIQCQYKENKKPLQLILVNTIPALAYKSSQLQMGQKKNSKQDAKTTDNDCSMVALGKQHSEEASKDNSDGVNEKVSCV
Sequence of 5-hydroxytryptamine receptor 2B (P41595 whole entry): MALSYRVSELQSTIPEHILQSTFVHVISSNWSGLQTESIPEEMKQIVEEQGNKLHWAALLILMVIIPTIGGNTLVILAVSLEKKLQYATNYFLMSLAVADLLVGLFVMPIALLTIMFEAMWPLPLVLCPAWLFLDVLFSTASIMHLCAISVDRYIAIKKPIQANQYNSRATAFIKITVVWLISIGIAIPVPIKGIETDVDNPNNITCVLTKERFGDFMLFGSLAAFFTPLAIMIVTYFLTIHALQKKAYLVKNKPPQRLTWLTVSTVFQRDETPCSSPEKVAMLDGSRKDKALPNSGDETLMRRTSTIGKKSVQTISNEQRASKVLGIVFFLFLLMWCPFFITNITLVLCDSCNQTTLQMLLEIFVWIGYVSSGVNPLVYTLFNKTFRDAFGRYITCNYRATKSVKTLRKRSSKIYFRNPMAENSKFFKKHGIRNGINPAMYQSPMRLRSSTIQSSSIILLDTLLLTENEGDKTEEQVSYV

SMILES | Ki [3] | Ki [15] | also measured
CC(=O)c1cc2c(cc1C(F)(F)F)N(C(=O)Nc1cccnc1)CC2 | 50.1 nM | 3160 nM | –
CC(C)c1cc2c(cc1Cl)N(C(=O)Nc1cccnc1)CC2 | 20 nM | 2000 nM | –
COC(=O)c1cc2c(cc1Cl)N(C(=O)Nc1cccnc1)CC2 | 31.6 nM | 6310 nM | ED50 [5]: 16 mg/kg
O=C(Nc1cccnc1)N1CCc2ccc(Cl)c(Cl)c21 | 794 nM | 5010 nM | –
CCOc1cc2c(cc1C(F)(F)F)N(C(=O)Nc1cccnc1)CC2 | 6.31 nM | 1580 nM | Change [1]: 4%; Change [2]: 33%; ED50 [5]: 1 mg/kg; Change [16]: 1%; Change [10]: 3%; Change [12]: 0%; Change [17]: 31%; Change [18]: 5%; Change [19]: 3%; Change [20]: 31%; Change [21]: 24%
CCCc1cc2c(cc1Cl)N(C(=O)Nc1cccnc1)CC2 | 20 nM | 1260 nM | –
Cc1cc2c(cc1Cl)CCN2C(=O)Nc1cccnc1 | 10 nM | 398 nM | –
COc1cc2c(cc1C(F)(F)F)N(C(=O)Nc1cccnc1)CC2 | 10 nM | 1000 nM | Change [23]: 8%; Change [1]: -2%; Change [2]: 28%; ED50 [5]: 0.8 mg/kg; Change [24]: 26%; Change [8]: 0%; Change [16]: 3%; Change [25]: -1%; Change [26]: 62%; Change [10]: 2%; Change [17]: 37%; Change [27]: 8%; Change [19]: 2%; Change [20]: 36%; Change [28]: 63%; Change [21]: 34%
CN(C)c1ccc2c(c1)CCN2C(=O)Nc1cccnc1 | 316 nM | > 6310 nM | –
CSc1c(Cl)cc2c(c1Cl)CCN2C(=O)Nc1cccnc1 | 2.51 nM | 63.1 nM | –
CCOc1cc2c(cc1Cl)N(C(=O)Nc1cccnc1)CC2 | 25.1 nM | 3980 nM | ED50 [5]: 3.4 mg/kg
Cc1cc2c(cc1Br)N(C(=O)Nc1cccnc1)CC2 | 3.98 nM | 63.1 nM | –
CSc1ccc2c(c1)CCN2C(=O)Nc1cccnc1 | 39.8 nM | 3980 nM | –

Further molecules by falling Ki [3], results first:

Ki [3] | Ki [15] | SMILES | also measured
501 nM | 3980 nM | O=C(Nc1cccnc1)N1CCc2c(Cl)cccc21 | –
316 nM | 3980 nM | O=C(Nc1cccnc1)N1CCc2cc(Br)cc([N+](=O)[O-])c21 | –
126 nM | 5010 nM | O=C(Nc1cccnc1)N1CCc2cc(-c3ccccc3)ccc21 | –
39.8 nM | 631 nM | CC(C)(C)c1ccc2c(c1Cl)CCN2C(=O)Nc1cccnc1 | –
31.6 nM | 1260 nM | O=C(Nc1cccnc1)N1CCc2cc(C(F)(F)F)ccc21 | –
31.6 nM | 5010 nM | CC(C)Sc1cc2c(cc1C(F)(F)F)N(C(=O)Nc1cccnc1)CC2 | –
20 nM | 3980 nM | O=C(Nc1cccnc1)N1CCc2cc(OCC3CC3)c(C(F)(F)F)cc21 | –
20 nM | 631 nM | CC(C)(C)c1cc2c(cc1Cl)N(C(=O)Nc1cccnc1)CC2 | Ki [22]: 158 nM
15.8 nM | 2510 nM | CSc1cc2c(cc1C#N)N(C(=O)Nc1cccnc1)CC2 | –
12.6 nM | 1580 nM | COc1cc2c(cc1Br)N(C(=O)Nc1cccnc1)CC2 | ED50 [5]: 1.8 mg/kg
3.98 nM | 31.6 nM | Cc1c(Cl)cc2c(c1Cl)CCN2C(=O)Nc1cccnc1 | –
3.16 nM | 3160 nM | CCSc1cc2c(cc1C(F)(F)F)N(C(=O)Nc1cccnc1)CC2 | Ki [22]: 10 nM; ED50 [5]: 4.4 mg/kg
2 nM | 501 nM | CSc1cc2c(cc1Br)N(C(=O)Nc1cccnc1)CC2 | Change [1]: 2%; Change [2]: 24%; Change [4]: 53%; ED50 [5]: 3 mg/kg; Change [6]: 5%; Change [7]: 29%; Change [8]: 3%; Change [9]: 6%; Change [10]: 0%; Change [11]: 38%; Change [12]: 4%; Change [13]: 0%; Change [14]: 28%
